Reference: ChEMBL document CHEMBL1255567, “Design, synthesis, and structure-activity relationships of novel bicyclic azole-amines as negative allosteric modulators of metabotropic glutamate receptor 5” (J Med Chem, 2010)
Values belong to the molecule of their own block, whether it stands above or below them. Active and inactive are the calls of the source. The calls are words filed in the database; no cut-off is given here.

Tests used:
[1] = molecular target: T1, Metabotropic glutamate receptor 5 (Homo sapiens, UniProt P41594); test: Modulation of human recombinant mGluR5 expressed in CHO cells assessed as inhibition of glutamate-induced response at 10 uM; assay type: cell-based
Target sequence in this assay (P41594 21-1212 limits assumed): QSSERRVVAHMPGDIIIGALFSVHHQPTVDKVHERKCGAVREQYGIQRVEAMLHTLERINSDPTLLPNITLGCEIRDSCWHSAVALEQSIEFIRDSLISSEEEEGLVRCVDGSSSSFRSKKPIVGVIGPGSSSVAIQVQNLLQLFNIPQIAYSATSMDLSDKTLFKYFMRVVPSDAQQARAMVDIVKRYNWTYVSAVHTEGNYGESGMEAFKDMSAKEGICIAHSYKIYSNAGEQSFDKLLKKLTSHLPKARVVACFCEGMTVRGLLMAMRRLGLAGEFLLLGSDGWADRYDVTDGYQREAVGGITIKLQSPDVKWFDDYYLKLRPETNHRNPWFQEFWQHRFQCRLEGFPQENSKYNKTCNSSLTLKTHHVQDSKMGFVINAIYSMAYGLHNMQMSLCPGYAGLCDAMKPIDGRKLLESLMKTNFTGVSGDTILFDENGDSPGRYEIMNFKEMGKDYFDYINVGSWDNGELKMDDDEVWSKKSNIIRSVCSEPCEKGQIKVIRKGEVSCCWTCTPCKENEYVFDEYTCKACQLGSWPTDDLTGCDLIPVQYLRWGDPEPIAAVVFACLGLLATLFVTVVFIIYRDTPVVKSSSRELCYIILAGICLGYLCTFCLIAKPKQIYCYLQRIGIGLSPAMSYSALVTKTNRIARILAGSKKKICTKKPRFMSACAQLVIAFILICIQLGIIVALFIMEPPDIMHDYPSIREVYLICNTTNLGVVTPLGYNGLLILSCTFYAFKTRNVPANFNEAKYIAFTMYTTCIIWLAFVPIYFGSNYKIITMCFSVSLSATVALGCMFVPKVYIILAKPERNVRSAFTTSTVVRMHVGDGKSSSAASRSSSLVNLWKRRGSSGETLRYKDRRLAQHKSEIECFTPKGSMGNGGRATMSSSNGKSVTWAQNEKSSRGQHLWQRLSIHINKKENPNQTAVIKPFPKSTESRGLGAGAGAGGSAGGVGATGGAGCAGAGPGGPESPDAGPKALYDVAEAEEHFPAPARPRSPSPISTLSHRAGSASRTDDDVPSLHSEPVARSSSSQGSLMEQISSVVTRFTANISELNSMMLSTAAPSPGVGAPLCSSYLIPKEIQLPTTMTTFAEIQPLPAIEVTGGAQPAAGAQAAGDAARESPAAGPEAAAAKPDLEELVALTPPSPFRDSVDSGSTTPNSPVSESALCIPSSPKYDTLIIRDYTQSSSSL

[2] = molecular target: T1, Metabotropic glutamate receptor 5; test: Modulation of human recombinant mGluR5 expressed in CHO cells assessed as inhibition of glutamate-induced response; assay type: cell-based
Summary of the method: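 Aequorin cell line with doxycycline-inducible human mGluR5, induced 18 h (600 ng/mL). Cells loaded with coelenterazine-h ≥4 h at room temperature, preincubated with compound ≥3 min, then challenged with glutamate at EC80. Luminescence read on FDSS 6000, normalized to digitonin or 20 μM ATP wells. IC50 from sigmoidal fit; mean of two determinations.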
Target sequence in this assay (P41594 whole entry): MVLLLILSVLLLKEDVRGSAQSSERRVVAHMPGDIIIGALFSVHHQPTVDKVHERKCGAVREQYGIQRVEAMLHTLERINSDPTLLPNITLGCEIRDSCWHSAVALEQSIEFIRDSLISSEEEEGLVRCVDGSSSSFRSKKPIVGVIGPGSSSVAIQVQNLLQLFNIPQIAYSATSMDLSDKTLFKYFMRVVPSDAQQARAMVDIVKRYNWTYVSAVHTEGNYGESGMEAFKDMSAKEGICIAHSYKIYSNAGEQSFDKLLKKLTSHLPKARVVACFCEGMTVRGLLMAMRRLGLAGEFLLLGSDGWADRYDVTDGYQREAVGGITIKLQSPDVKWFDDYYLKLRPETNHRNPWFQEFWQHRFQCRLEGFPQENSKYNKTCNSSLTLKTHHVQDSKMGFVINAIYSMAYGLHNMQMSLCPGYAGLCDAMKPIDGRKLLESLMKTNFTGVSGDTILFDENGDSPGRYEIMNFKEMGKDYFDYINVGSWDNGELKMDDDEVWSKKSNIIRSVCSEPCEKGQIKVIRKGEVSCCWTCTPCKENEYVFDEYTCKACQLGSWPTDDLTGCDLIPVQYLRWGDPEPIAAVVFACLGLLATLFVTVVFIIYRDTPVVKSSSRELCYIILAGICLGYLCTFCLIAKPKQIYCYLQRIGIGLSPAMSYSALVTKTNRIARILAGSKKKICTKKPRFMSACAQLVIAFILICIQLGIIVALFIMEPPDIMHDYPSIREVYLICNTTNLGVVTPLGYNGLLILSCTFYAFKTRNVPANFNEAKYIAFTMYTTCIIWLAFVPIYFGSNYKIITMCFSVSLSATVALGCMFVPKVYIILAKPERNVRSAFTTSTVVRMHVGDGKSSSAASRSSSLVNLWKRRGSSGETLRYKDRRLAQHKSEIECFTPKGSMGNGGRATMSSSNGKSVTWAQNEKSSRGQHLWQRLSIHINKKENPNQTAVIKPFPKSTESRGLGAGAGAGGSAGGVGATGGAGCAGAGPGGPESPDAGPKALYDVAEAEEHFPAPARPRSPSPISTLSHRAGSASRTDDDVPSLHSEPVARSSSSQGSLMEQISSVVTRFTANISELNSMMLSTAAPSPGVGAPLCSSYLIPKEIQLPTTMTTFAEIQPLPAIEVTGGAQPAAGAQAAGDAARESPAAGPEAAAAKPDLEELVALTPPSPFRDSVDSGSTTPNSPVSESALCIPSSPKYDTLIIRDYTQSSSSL

[3] = system: Brain; test: Drug level in Sprague-Dawley rat brain at 3 mg/kg, ip; assay type: ADME, organism-based; parameters: dose 3 mg/kg, route intraperitoneal; settings: in vivo, read-out: Drug uptake
Summary of the method: (§1)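 Male Sprague-Dawley rats (200-250 g, n = 4) given 3 mg/kg ip in 45% HPβCD. Trunk blood and brain taken at sacrifice. Brain homogenized at 40 mg/mL in 95:5 water:acetonitrile with 0.1% formic acid. Plasma or homogenate precipitated with acetonitrile, dried, reconstituted and measured by LC/MS/MS.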

[4] = system: Rattus norvegicus; test: Ex vivo receptor occupancy of mGluR5 receptor in Sprague-Dawley rat brain at 3 mg/kg, ip after 60 mins; assay type: functional; settings: route intraperitoneal
Summary of the method: (§2)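 Male Sprague-Dawley rats (n = 4) dosed 3 mg/kg ip in 45% HPβCD. At set times postdose, iv tail-vein 3H-mPEPy tracer; decapitated 2 min later. Striatum and cerebellum sections imaged 12 h on β-imager. %RO derived from striatum:cerebellum signal ratio relative to vehicle animals; mean ± SEM.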

[5] = molecular target: Metabotropic glutamate receptor 5 (Rattus norvegicus, UniProt P31424); test: Displacement of [3H]-MPEP from mGluR5 in rat cortical membranes; assay type: cell membranes, Membrane
Summary of the method: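 Competition binding against [3H]-MPEP on rat cortical membranes, run in duplicate. Nonspecific binding defined with a 200-fold excess of reference modulator. Incubated 120 min at 4 °C in 0.1 mL, filtered on PEI-presoaked GF-C filters, washed with cold 50 mM Tris-HCl pH 7.4, scintillation counted. Ki reported as mean of two determinations; MPEP used as control.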

[6] = system: Rattus norvegicus; test: Ex vivo receptor occupancy of mGluR5 receptor in po dosed Sprague-Dawley rat brain after 60 mins; assay type: functional; settings: 1 h
Summary of the method: (§3)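 Male Sprague-Dawley rats (200-250 g, n = 4) dosed ip or po at 0.3, 1, 3, 10, 30 mg/kg in 45% HPβCD. After 60 min, iv 3H-mPEPy tracer; killed 2 min later. Striatal versus cerebellar radioactivity on β-imager gives %RO against vehicle. Dose-occupancy curves fitted.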

[7] = Cmax in Sprague-Dawley rat at 2 mg/kg, po; assay type: ADME, organism-based; parameters: dose 2 mg/kg, route oral; settings: in vivo
Summary of the method: (§4)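 Male Sprague-Dawley rats, 3 per cohort; 2 mg/kg iv or 2 and 10 mg/kg oral gavage. Vehicle 40% hydroxypropyl-βCD:50 mM potassium phosphate pH 6.0 (50:50), 0.5 mg/mL nominal, filtered. Jugular-cannula blood predose and 5 min to 24 h. K2-EDTA plasma, methanol precipitation with internal standard, LC/MS/MS (LLOQ 2.5 ng/mL). Noncompartmental analysis.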

[8] = Volume of distribution in rhesus monkey at 1 mg/kg, iv; assay type: ADME, organism-based, Macaca mulatta; parameters: dose 1 mg/kg, route intravenous; settings: in vivo
Summary of the method: (§5)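 Male Rhesus monkeys, 3 per cohort; 1 mg/kg iv or oral gavage. Vehicle 40% hydroxypropyl-βCD:50 mM potassium phosphate pH 6.0 (50:50), 0.5 mg/mL nominal, filtered. Femoral vein blood predose and 5 min to 24 h. K3EDTA plasma, protein precipitation with internal standard, LC/MS/MS (LLOQ 2.5 ng/mL). Noncompartmental PK parameters.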

[9] = Half life in Sprague-Dawley rat at 10 mg/kg, po; assay type: ADME, organism-based; parameters: dose 10 mg/kg, route oral; settings: in vivo; summary of the method: as §4
[10] = AUC (0 to t) in rhesus monkey at 1 mg/kg, iv; assay type: ADME, organism-based, Macaca mulatta; parameters: dose 1 mg/kg, route intravenous; settings: plasma; summary of the method: as §5
[11] = Clearance in rhesus monkey at 1 mg/kg, iv; assay type: ADME, organism-based, Macaca mulatta; parameters: dose 1 mg/kg, route intravenous; settings: in vivo; summary of the method: as §5
[12] = AUC (0 to t) in Sprague-Dawley rat at 2 mg/kg, po; assay type: ADME, organism-based; parameters: dose 2 mg/kg, route oral; settings: plasma; summary of the method: as §4
[13] = Clearance in Sprague-Dawley rat at 2 mg/kg, iv; assay type: ADME, organism-based; parameters: dose 2 mg/kg, route intravenous; settings: in vivo; summary of the method: as §4
[14] = system: Rhesus monkey; test: Cmax in rhesus monkey at 1 mg/kg, iv; assay type: ADME, organism-based, Macaca mulatta; parameters: dose 1 mg/kg, route intravenous; settings: in vivo; summary of the method: as §5
[15] = Half life in rhesus monkey at 1 mg/kg, po; assay type: ADME, organism-based, Macaca mulatta; parameters: dose 1 mg/kg, route oral; settings: in vivo; summary of the method: as §5
[16] = molecular target: Kappa-type opioid receptor (Homo sapiens) (UniProt P41145); test: Inhibition of kappa opioid receptor at 10 uM
[17] = Half life in rhesus monkey at 1 mg/kg, iv; assay type: ADME, organism-based, Macaca mulatta; parameters: dose 1 mg/kg, route intravenous; settings: in vivo; summary of the method: as §5
[18] = AUC (0 to t) in Sprague-Dawley rat at 2 mg/kg, iv; assay type: ADME, organism-based; parameters: dose 2 mg/kg, route intravenous; settings: plasma; summary of the method: as §4
[19] = AUC (0 to t) in Sprague-Dawley rat at 10 mg/kg, po; assay type: ADME, organism-based; parameters: dose 10 mg/kg, route oral; settings: plasma; summary of the method: as §4
[20] = Oral bioavailability in rhesus monkey at 1 mg/kg; assay type: ADME, organism-based, Macaca mulatta; settings: in vivo; summary of the method: as §5
[21] = Half life in Sprague-Dawley rat at 2 mg/kg, po; assay type: ADME, organism-based; parameters: dose 2 mg/kg, route oral; settings: in vivo; summary of the method: as §4
[22] = Oral bioavailability in Sprague-Dawley rat at 10 mg/kg; assay type: ADME, organism-based; settings: in vivo; summary of the method: as §4
[23] = Cmax in Sprague-Dawley rat at 10 mg/kg, po; assay type: ADME, organism-based; parameters: dose 10 mg/kg, route oral; settings: in vivo; summary of the method: as §4
[24] = AUC (0 to t) in rhesus monkey at 1 mg/kg, po; assay type: ADME, organism-based, Macaca mulatta; parameters: dose 1 mg/kg, route oral; settings: plasma; summary of the method: as §5
[25] = system: Rattus norvegicus; test: Ex vivo receptor occupancy of mGluR5 receptor in Sprague-Dawley rat brain at 3 mg/kg, ip after 30 mins; assay type: functional; settings: route intraperitoneal; summary of the method: as §2
[26] = system: Rattus norvegicus; test: Ex vivo receptor occupancy of mGluR5 receptor in Sprague-Dawley rat brain at 3 mg/kg, ip after 2 hrs; assay type: functional; settings: route intraperitoneal; summary of the method: as §2
[27] = system: Plasma; test: Drug level in Sprague-Dawley rat plasma at 3 mg/kg, ip; assay type: ADME, organism-based; parameters: dose 3 mg/kg, route intraperitoneal; settings: in vivo; summary of the method: as §1
[28] = Volume of distribution in Sprague-Dawley rat at 2 mg/kg, iv; assay type: ADME, organism-based; parameters: dose 2 mg/kg, route intravenous; settings: in vivo; summary of the method: as §4
[29] = Cmax in Sprague-Dawley rat at 2 mg/kg, iv; assay type: ADME, organism-based; parameters: dose 2 mg/kg, route intravenous; settings: in vivo; summary of the method: as §4
[30] = system: Rattus norvegicus; test: Ex vivo receptor occupancy of mGluR5 receptor in Sprague-Dawley rat brain at 3 mg/kg, ip after 24 hrs; assay type: functional, organism-based; parameters: dose 3 mg/kg; summary of the method: as §2
[31] = Oral bioavailability in Sprague-Dawley rat at 2 mg/kg; assay type: ADME, organism-based; settings: in vivo; summary of the method: as §4
[32] = (§6) Half life in Sprague-Dawley rat at 2 mg/kg, iv; assay type: ADME, organism-based; parameters: dose 2 mg/kg, route intravenous; settings: Sprague-Dawley, in vivo; summary of the method: as §4
[33] = system: Rattus norvegicus; test: as §6; assay type: ADME, organism-based; parameters: dose 2 mg/kg, route intravenous; settings: in vivo; summary of the method: as §4
[34] = Cmax in rhesus monkey at 1 mg/kg, po; assay type: ADME, organism-based, Macaca mulatta; parameters: dose 1 mg/kg, route oral; settings: in vivo; summary of the method: as §5
[35] = system: Rattus norvegicus; test: Ex vivo receptor occupancy of mGluR5 receptor in ip dosed Sprague-Dawley rat brain after 60 mins; assay type: functional; settings: 1 h; summary of the method: as §3

Sequence of Metabotropic glutamate receptor 5 (Rattus norvegicus, UniProt P31424) (P31424 whole entry): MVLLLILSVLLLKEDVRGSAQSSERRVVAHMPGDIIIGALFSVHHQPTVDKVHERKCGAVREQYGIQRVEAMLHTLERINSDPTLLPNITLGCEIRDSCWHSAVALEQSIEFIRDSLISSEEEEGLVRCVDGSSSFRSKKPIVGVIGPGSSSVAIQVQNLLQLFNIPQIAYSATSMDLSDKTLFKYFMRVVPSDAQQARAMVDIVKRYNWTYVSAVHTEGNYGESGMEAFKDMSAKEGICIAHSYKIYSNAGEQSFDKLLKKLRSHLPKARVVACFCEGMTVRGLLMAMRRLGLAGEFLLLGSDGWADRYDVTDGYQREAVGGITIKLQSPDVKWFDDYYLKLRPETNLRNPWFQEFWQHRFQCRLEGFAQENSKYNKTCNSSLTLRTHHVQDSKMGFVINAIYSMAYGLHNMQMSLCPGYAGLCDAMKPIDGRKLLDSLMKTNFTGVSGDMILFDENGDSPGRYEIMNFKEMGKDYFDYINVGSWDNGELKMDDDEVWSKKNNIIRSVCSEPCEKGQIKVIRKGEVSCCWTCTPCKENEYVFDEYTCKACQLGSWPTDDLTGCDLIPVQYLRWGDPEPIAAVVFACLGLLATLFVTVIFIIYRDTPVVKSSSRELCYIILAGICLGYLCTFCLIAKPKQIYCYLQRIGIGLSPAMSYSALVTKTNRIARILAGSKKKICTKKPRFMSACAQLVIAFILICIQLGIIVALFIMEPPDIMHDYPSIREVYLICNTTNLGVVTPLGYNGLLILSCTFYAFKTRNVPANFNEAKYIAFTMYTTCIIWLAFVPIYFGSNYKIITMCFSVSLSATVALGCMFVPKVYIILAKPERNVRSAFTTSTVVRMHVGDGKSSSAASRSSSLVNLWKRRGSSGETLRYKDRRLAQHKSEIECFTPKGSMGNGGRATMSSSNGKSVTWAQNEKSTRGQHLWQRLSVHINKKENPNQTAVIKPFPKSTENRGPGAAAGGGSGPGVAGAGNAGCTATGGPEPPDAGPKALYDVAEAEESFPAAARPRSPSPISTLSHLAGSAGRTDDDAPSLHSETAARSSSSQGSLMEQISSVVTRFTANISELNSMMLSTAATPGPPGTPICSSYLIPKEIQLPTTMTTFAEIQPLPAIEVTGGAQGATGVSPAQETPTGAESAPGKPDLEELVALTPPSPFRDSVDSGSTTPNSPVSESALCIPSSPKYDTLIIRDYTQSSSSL
Sequence of Kappa-type opioid receptor (Homo sapiens) (P41145 whole entry): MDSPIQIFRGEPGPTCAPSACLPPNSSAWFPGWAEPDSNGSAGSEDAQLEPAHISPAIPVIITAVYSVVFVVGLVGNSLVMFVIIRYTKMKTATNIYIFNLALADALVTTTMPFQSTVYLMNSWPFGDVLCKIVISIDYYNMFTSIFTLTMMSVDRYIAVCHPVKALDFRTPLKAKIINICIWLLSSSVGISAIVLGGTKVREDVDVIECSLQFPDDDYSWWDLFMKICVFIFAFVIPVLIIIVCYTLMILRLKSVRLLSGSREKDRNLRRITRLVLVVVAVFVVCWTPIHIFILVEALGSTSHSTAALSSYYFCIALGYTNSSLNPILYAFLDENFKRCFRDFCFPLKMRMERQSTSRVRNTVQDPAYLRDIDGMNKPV

SMILES: N#Cc1cccc(S(=O)(=O)N2CCc3nc(-c4ccccn4)oc3C2)c1
inhibition [1]: 14%

SMILES: N#Cc1cc(F)cc(N2CCc3nc(-c4ccccn4)sc3C2)c1
inhibition [1]: 52%

SMILES: N#Cc1cccc(N2CCc3nc(C4CCCCC4)oc3C2)c1
inhibition [1]: 79%

SMILES: N#Cc1cccc(CN2CCc3nc(-c4ccccn4)oc3C2)c1
inhibition [1]: 55%

SMILES: N#Cc1cccc(C(=O)N2CCc3nc(-c4ccccn4)oc3C2)c1
IC50 [2]: 2600 nM

SMILES: CC(C)c1nc2c(o1)CN(c1cccc(C#N)c1)CC2
inhibition [1]: 6%

SMILES: N#Cc1cccnc1N1CCc2nc(-c3ccccn3)oc2C1
IC50 [2]: 640 nM

SMILES: N#Cc1cccc(N2CCc3nc(C4CCCCN4)oc3C2)c1 (racemic)
inhibition [1]: 79%

SMILES: Cc1nc2c(o1)CCN(c1ncccc1C#N)C2
inhibition [1]: 7%

SMILES: N#Cc1cc(F)cc(N2CCn3nc(-c4ccccn4)nc3C2)c1
IC50 [2]: 346 nM

SMILES: N#Cc1cccc(N2CCc3nc(-c4ccccn4)oc3C2)c1
IC50 [2]: 290 nM

SMILES: N#Cc1cccc(N2CCc3oc(-c4ccncc4)nc3C2)c1
inhibition [1]: 30%

SMILES: N#Cc1cccc(N2CCc3nc(-c4cccnc4)oc3C2)c1
inhibition [1]: 14%

SMILES: N#Cc1cccnc1N1CCc2oc(-c3ccccc3)nc2C1
IC50 [2]: 1200 nM

SMILES: N#Cc1cc(F)cc(N2CCc3nc(-c4ccccn4)[nH]c3C2)c1
inhibition [1]: 34%

SMILES: N#Cc1cccnc1N1CCc2nc(-c3ccccc3)oc2C1
inhibition [1]: 79%

SMILES: N#Cc1cccc(N2CC3N=C(c4ccccn4)OC3C2)c1 (stereo not drawn)
IC50 [2]: 219 nM

SMILES: N#Cc1cc(F)cc(N2CCn3cc(-c4ccccn4)nc3C2)c1
IC50 [2]: 153 nM

Second part, led by results:

inhibition [1]: 0%
SMILES: c1ccc(-c2nc3c(o2)CCN(C2CCNCC2)C3)nc1

concentration [3]: 1290 nM
IC50 [2]: 28 nM
Ki [5]: 17 nM
SMILES: N#Cc1cc(F)cc(N2CCc3oc(-c4ccccn4)nc3C2)c1
Activity [4]: 45%
ED50 [6]: > 30 mg/kg

IC50 [2]: 330 nM
SMILES: c1ccc(N2CCc3oc(-c4ccccn4)nc3C2)cc1

IC50 [2]: 60 nM
SMILES: N#Cc1cccc(N2CCc3oc(-c4ccccn4)nc3C2)c1

Cmax [7]: 620 nM
Vd [8]: 0.95 L/kg
half-life [9]: 54.6 min
AUC(0-t) [10]: 3.06 µM·h
clearance [11]: 16.3 mL/min/kg
AUC(0-t) [12]: 0.7 µM·h
IC50 [2]: 16 nM
clearance [13]: 46.5 mL/min/kg
Cmax [14]: 5080 nM
half-life [15]: 37.8 min
inhibition [16]: 77%
half-life [17]: 40.2 min
AUC(0-t) [18]: 2.26 µM·h
AUC(0-t) [19]: 3.36 µM·h
bioavailability [20]: 10%
half-life [21]: 46.2 min
bioavailability [22]: 30%
Cmax [23]: 2730 nM
AUC(0-t) [24]: 0.28 µM·h
Ki [5]: 17 nM
concentration [27]: 1430 nM
Vd [28]: 2.38 L/kg
Cmax [29]: 5250 nM
bioavailability [31]: 31%
half-life [32]: 37.2 min
Drug uptake [33]: 1096 nM
Cmax [34]: 210 nM
SMILES: N#Cc1cc(F)cc(N2CCCc3oc(-c4ccccn4)nc3C2)c1
Activity [4]: 82%
Activity [25]: 85%
Activity [26]: 55%
Activity [30]: inactive
ED50 [35]: 0.9 mg/kg

inhibition [1]: 11%
SMILES: COC(=O)N1CCc2oc(-c3ccccn3)nc2C1

inhibition [1]: 0%
SMILES: c1ccc(-c2nc3c(o2)CCN(C2CCCCC2)C3)nc1

inhibition [1]: 0%
SMILES: CC(C)N1CCc2oc(-c3ccccn3)nc2C1

IC50 [2]: 110 nM
SMILES: N#Cc1cccnc1N1CCc2oc(-c3ccccn3)nc2C1

IC50 [2]: 54 nM
SMILES: N#Cc1cc(F)cc(N2CCc3nc(-c4ccccn4)oc3C2)c1
